Paper PMC8164216 (Pharmaceutical research, 2019)
Values joined by “and” are separate entries in the source; they are usually repeats but may differ in a detail not shown here. Equal values may be shown once. Marks after values point to notes of the source that are not given here.

Tests used:
[1] = Pharmacokinetic study in mice, non-compartmental analysis; type: in vivo, Female BALB/c mice
Method in brief: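 Mice were dosed IV by tail vein (10, 50, 100 mg/kg) or by oral gavage (100 mg/kg), in 20% w/v cyclodextrin-saline. Plasma from terminal cardiac puncture (n = 3–4/time point; 15 min–24 h IV, 10 min–24 h oral) was quantified by LC/MS/MS (LLOQ 0.15 ng/mL). Naïve-pooled non-compartmental analysis assumed 19 g body weight. AUC was by trapezoidal method, extrapolated to infinity. Fold change is relative to the 10 mg/kg IV dose.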

MCT1 [2] = conditions: murine 4T1 cells; cited from earlier work
MCT1 [3] = target: T1, MCT1 (Mus musculus, UniProt P53986); assay: Full TMDD model; type: in vivo, Female BALB/c mice
T1 sequence (P53986 1-493): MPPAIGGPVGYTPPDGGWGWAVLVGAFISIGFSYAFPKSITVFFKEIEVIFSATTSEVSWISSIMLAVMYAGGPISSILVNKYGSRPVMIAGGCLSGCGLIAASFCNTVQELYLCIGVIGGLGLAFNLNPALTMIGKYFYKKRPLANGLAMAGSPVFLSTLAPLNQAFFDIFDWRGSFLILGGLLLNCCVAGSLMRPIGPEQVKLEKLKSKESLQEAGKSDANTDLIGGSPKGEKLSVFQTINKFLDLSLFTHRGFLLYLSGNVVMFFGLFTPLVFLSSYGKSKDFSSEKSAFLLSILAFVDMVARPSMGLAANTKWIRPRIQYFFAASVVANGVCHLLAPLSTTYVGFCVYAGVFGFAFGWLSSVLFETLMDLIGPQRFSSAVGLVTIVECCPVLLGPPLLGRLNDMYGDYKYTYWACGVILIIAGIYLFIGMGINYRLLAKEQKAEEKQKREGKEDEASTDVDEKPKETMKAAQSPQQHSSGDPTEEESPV
T1 sequence (P18572 140-389 partner limits assumed): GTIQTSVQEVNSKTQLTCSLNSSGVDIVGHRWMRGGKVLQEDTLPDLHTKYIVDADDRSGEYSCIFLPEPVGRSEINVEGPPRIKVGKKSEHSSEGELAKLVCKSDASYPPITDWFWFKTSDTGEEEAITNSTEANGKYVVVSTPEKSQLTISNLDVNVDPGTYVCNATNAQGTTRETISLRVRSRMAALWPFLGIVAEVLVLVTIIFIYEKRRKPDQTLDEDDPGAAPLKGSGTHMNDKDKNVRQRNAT

MCT1 [4] = conditions: cited from earlier work
[5] = breast tumor xenograft study; cited from earlier work
MCT2 = conditions: to a lesser extent than MCT1; cited from earlier work
[6] = Compartmental PK modeling, full TMDD model; type: in vivo, Female BALB/c mice
[7] = Compartmental PK modeling with enterohepatic cycling and M-M elimination; type: in vivo, Female BALB/c mice; conditions: for Vp: simultaneous fit of IV and oral data; for Vmax / Km: M-M elimination; for CLb: clearance to bile compartment; for Km: female, BALB/c, mouse, plasma, other: intravenous and oral, fitted simultaneously
Method in brief: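 Female BALB/c mice (18–20 g) got the test compound in 20% w/v cyclodextrin in normal saline, by tail-vein IV (10, 50, 100 mg/kg) or oral gavage (100 mg/kg). Terminal cardiac blood (isoflurane, lithium heparin; n = 3–4/time point) was taken to 24 h, and plasma was assayed by LC/MS/MS. Naïve-pooled IV and oral data were fitted together by maximum likelihood to enterohepatic-cycling models with lag time and Michaelis-Menten elimination.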

[8] = female, BALB/c, mouse, plasma, iv, 10 mg/kg
[9] = female, BALB/c, mouse, plasma, iv, 50 mg/kg
[10] = female, BALB/c, mouse, plasma, iv, 100 mg/kg
[11] = female, BALB/c, mouse, plasma, po, 100 mg/kg

SMILES: Cc1[nH]nc(C(F)(F)F)c1Cc1sc2c(c1C(=O)N1C[C@](C)(O)CO1)c(=O)n(C)c(=O)n2C(C)C [AZD3965, 5-[(4S)-4-hydroxy-4-methyl-1,2-oxazolidine-2-carbonyl]-1-isopropyl-3-methyl-6-{[3-methyl-5-(trifluoromethyl)-2H-pyrazol-4-yl]methyl}thieno[2,3-d]pyrimidine-2,4-dione]
- Vc/F ([1]; IV 10 mg/kg, mice (19 g)): 53.4 mL
- AUC0−∞, fold change from the lowest IV dose ([1]; IV 50 mg/kg vs 10 mg/kg): 8.36 fold
- CL, fold change from the lowest IV dose ([1]; IV 50 mg/kg vs 10 mg/kg): 0.50 fold
- Cmax, fold change from the lowest IV dose ([1]; IV 50 mg/kg vs 10 mg/kg): 7.49 fold
- Vss, fold change from the lowest IV dose ([1]; IV 50 mg/kg vs 10 mg/kg): 0.58 fold
- t1/2, fold change from the lowest IV dose ([1]; IV 50 mg/kg vs 10 mg/kg): 0.89 fold
- λz, fold change from the lowest IV dose ([1]; IV 50 mg/kg vs 10 mg/kg): 1.12 fold
- Vc/F ([1]; IV 50 mg/kg, mice (19 g)): 31.0 mL
- AUC0−∞, fold change from the lowest IV dose ([1]; IV 100 mg/kg vs 10 mg/kg): 17.5 fold
- CL, fold change from the lowest IV dose ([1]; IV 100 mg/kg vs 10 mg/kg): 0.47 fold
- Cmax, fold change from the lowest IV dose ([1]; IV 100 mg/kg vs 10 mg/kg): 13.6 fold
- Vss, fold change from the lowest IV dose ([1]; IV 100 mg/kg vs 10 mg/kg): 0.65 fold
- t1/2, fold change from the lowest IV dose ([1]; IV 100 mg/kg vs 10 mg/kg): 0.87 fold
- λz, fold change from the lowest IV dose ([1]; IV 100 mg/kg vs 10 mg/kg): 1.16 fold
- Vc/F ([1]; IV 100 mg/kg, mice (19 g)): 34.6 mL
- AUC(0-inf) [1, 8]: 4940 ng·h/mL
- Cmax [1, 8]: 4020 ng/mL
- Vd [1, 8]: 0.0442 L
- clearance [1, 8]: 0.773 mL/min
- concentration at 24 h [1, 8]: 0.285 ng/mL
- half-life [1, 8]: 2.91 h
- k el [1, 8]: 6.61e-05 s⁻¹
- AUC(0-inf) [1, 9]: 41300 ng·h/mL
- Cmax [1, 9]: 30100 ng/mL
- Vd [1, 9]: 0.0256 L
- clearance [1, 9]: 0.383 mL/min
- half-life [1, 9]: 2.6 h
- k el [1, 9]: 7.39e-05 s⁻¹
- AUC(0-inf) [1, 10]: 86400 ng·h/mL
- Cmax [1, 10]: 54500 ng/mL
- Vd [1, 10]: 0.0286 L
- clearance [1, 10]: 0.367 mL/min
- half-life [1, 10]: 2.51 h
- k el [1, 10]: 7.64e-05 s⁻¹
- bioavailability ([1]; female, BALB/c, mouse, plasma, oral, 100 mg/kg): 82.7%
- AUC(0-inf) [1, 11]: 71400 ng·h/mL
- Cmax [1, 11]: 30300 ng/mL
- Tmax [1, 11]: 0.333 h
- half-life [1, 11]: 4.46 h
- k el [1, 11]: 4.33e-05 s⁻¹
- CL/F ([1]; oral 100 mg/kg, mice (19 g)): 26.6 mL/h
- Vc/F ([1]; oral 100 mg/kg, mice (19 g)): 171 mL
- duration of inhibition of L-lactate uptake (MCT1 [2]): up to 5 h
- pre-incubation period for maximal inhibition of L-lactate uptake (MCT1 [2]): 5 min
- Rtotal (total transporter concentration) (MCT1 [3]; Model C): 54.8 ± 4.90 μg/ml and 54.8 ± 4.90 (8.92) μg/ml
- kon (MCT1 [3]; Model C, converted based on the molecular weight): 6.21 ± 5.92 (95. 3) μM^−1 h^−1
- koff (MCT1 [3]; mouse): 0.00641 s⁻¹
- Ki (MCT1 [4]): 1.6 nM
- concentration in 4T1 tumor versus plasma [5]: 25.5 fold
- activity against MCT2 (MCT2): some activity
- ka ([6]; Model C): 34.4 ± 4.80 (14.0) h^−1
- kpt ([6]; Model C): 0.302 ± 0.074 (24.7) h^−1
- ktp ([6]; Model C): 0.452 ± 0.041 (9.12) h^−1
- Vp ([6]; Model C (full TMDD model), fixed): 2.04 ml and 2.04 (Fixed) ml
- CLd ([7]; Model A): 0.332 ± 0.064 (19.3) ml/h
- F ([7]; Model A): 1.00 ± 0.003 (0.32)
- ka ([7]; Model A): 3.39 ± 1.11 (32.7) h^−1
- Vp ([7]; Model A (EHC model)): 48.6 ± 5.86 (12.1) ml
- Vmax ([7]; Model A): 26.4 ± 8.30 (31.7) μg/h
- CLb ([7]; Model A): 0.529 ± 0.074 (13.9) ml/h
- ko ([7]; Model A, first-order rate constant of release from bile): 0.0015 ± 0.0004 ^a (29.0) h^−1
- Tlag ([7]; Model A, fixed in final estimation): 5.92 (Fixed) h
- CLd ([7]; Model B): 0.023 ± 0.003 (11.1) ml/h
- F ([7]; Model B): 0.998 ± 0.003 (0.31)
- ka ([7]; Model B): 5.13 ± 1.98 (38.6) h^−1
- Vp ([7]; Model B (simplified EHC model)): 55.8 ± 5.20 (9.35) ml
- Tlag.iv ([7]; Model B, IV): 6.00 ± 0.0006 (0.01) h
- Vmax ([7]; Model B): 411 ± 42.0 (10.3) μg/h
- CLb ([7]; Model B): 0.178 ± 0.019 (10.8) ml/h
- Tlag.po ([7]; Model B, oral): 5.90 ± 0.06 (1.05) h
- ko ([7]; Model B, zero-order rate constant of release from bile): 0.386 ± 0.146 ^b (37.9) ng/h
- Km ([7]; Model A): 9.59 ± 4.63 µg/mL
- Km ([7]; Model B): 385 ± 58 µg/mL
